Assays:
[1] = target: T1, Muscarinic acetylcholine receptor M1 (Homo sapiens) (UniProt P11229); experiment: Allosteric modulation of human muscarinic M1 receptor expressed in CHO cells assessed as effect on acetylcholine-induced calcium mobilization by FLIPR assay; format: functional, cell-based
T1 sequence (whole entry): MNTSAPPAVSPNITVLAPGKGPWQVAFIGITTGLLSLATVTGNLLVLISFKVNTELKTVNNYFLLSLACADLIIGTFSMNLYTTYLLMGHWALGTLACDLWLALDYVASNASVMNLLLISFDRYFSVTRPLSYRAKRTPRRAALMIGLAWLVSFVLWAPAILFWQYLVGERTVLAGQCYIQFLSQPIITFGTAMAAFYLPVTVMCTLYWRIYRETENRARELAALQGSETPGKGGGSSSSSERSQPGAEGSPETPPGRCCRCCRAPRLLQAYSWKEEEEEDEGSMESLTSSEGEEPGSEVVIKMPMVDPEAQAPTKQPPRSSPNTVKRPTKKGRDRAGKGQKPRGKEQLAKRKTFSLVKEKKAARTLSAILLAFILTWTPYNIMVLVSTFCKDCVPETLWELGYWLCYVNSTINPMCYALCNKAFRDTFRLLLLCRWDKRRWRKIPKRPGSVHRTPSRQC
Outline: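 Human M1-expressing CHO cells; test compound added with an EC20 concentration of acetylcholine; calcium mobilization read on FLIPR384. Inflection point (IP) derived; percent max is the maximum potentiated EC20 response. Values are the mean of at least two experiments; interassay variability ±30% for IP unless otherwise noted.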

[2] = Plasma concentration in Sprague-Dawley rat at 10 mg/kg, po after 2 hrs
[3] = Drug level Sprague-Dawley rat brain at 10 mg/kg, po after 2 hrs
[4] = Ratio of drug level in brain to plasma Sprague-Dawley rat at 10 mg/kg, po after 2 hrs
[5] = target: T1, Muscarinic acetylcholine receptor M1 (Homo sapiens); experiment: Allosteric modulation of human muscarinic M1 receptor expressed in CHO cells assessed as effect on acetylcholine-induced calcium mobilization by FLIPR assay relative to 1-Biphenyl-4-ylmethyl-4-oxo-1,4-dihydro-quinoline-3-carboxylic acid; format: functional, cell-based
[6] = target: T1, Muscarinic acetylcholine receptor M1 (Homo sapiens); experiment: Potentiation of human muscarinic M1 receptor expressed in CHO cells assessed as effect on acetylcholine-induced calcium mobilization by FLIPR assay at 30 uM
[7] = Drug level Sprague-Dawley rat cerebrospinal fluid at 10 mg/kg, po after 2 hrs

| SMILES | IP [1] | further results |
| --- | --- | --- |
| O=C(O)c1cn(Cc2ccc(-c3ccc4[nH]ccc4c3)nn2)c2c(F)cccc2c1=O | 8660 nM |  |
| CS(=O)(=O)c1cccc(-c2ccc(Cn3cc(C(=O)O)c(=O)c4cccc(F)c43)nn2)c1 | 1540 nM |  |
| CN(C)c1cccc(-c2ccc(Cn3cc(C(=O)O)c(=O)c4cccc(F)c43)cn2)c1 | 130 nM |  |
| CS(=O)(=O)c1ccccc1-c1ccc(Cn2cc(C(=O)O)c(=O)c3cccc(F)c32)nc1 | 97 nM |  |
| CS(=O)(=O)c1ccc(-c2ccc(Cn3cc(C(=O)O)c(=O)c4cccc(F)c43)nc2)cc1 | 260 nM | fold change (FC) [6]: 33 |
| O=C(O)c1cn(Cc2cnc(-c3ccccc3)cn2)c2c(F)cccc2c1=O | 1300 nM | Emax [5]: 85% |
| Nc1cccc(-c2ccc(Cn3cc(C(=O)O)c(=O)c4cccc(F)c43)nc2)c1 | 21 nM | fold change (FC) [6]: 45 |
| O=C(O)c1cn(Cc2ccc(-c3ccccc3)nc2)c2c(F)cccc2c1=O | 604 nM | Emax [5]: 97% |
| Nc1cccc(-c2ccc(Cn3cc(C(=O)O)c(=O)c4cccc(F)c43)cn2)c1 | 21 nM |  |
| O=C(O)c1cn(Cc2ccc(-c3cccnc3)nn2)c2c(F)cccc2c1=O | 778 nM |  |
| O=C(O)c1cn(Cc2ncc(-c3ccccc3)cn2)c2c(F)cccc2c1=O | 2320 nM | Emax [5]: 90% |
| O=C(O)c1cn(Cc2ccc(-c3cccs3)cn2)c2c(F)cccc2c1=O | 150 nM |  |
| CC(=O)Nc1ccc(-c2ccc(Cn3cc(C(=O)O)c(=O)c4cccc(F)c43)nc2)cc1 | 78 nM |  |
| CN(C)c1ccc(-c2ccc(Cn3cc(C(=O)O)c(=O)c4cccc(F)c43)nc2)cn1 | 82 nM |  |
| O=C(O)c1cn(Cc2ccc(-c3ccc4[nH]ccc4c3)nc2)c2c(F)cccc2c1=O | 65 nM |  |
| CS(=O)(=O)c1cccc(-c2ccc(Cn3cc(C(=O)O)c(=O)c4cccc(F)c43)nc2)c1 | 97 nM |  |
| O=C(O)c1cn(Cc2ccc(-c3ccc4[nH]ccc4c3)cn2)c2c(F)cccc2c1=O | 57 nM |  |
| Nc1ccc(-c2ccc(Cn3cc(C(=O)O)c(=O)c4cccc(F)c43)nc2)cn1 | 200 nM |  |
| O=C(O)c1cn(Cc2ccc(-c3ccc(F)cc3)cn2)c2c(F)cccc2c1=O | 67 nM |  |
| O=C(O)c1cn(Cc2cnc(-c3ccccc3)nc2)c2c(F)cccc2c1=O | 4000 nM | Emax [5]: 88% |
| O=C(O)c1cn(Cc2ccc(-c3cncc(F)c3)cn2)c2c(F)cccc2c1=O | 680 nM |  |
| O=C(O)c1cn(Cc2ccc(-c3ccc(F)cc3)nn2)c2c(F)cccc2c1=O | 466 nM |  |

Now from value to compound, other results behind:

| IP [1] | SMILES | further results |
| --- | --- | --- |
| 28 nM | CS(=O)(=O)c1cccc(-c2ccc(Cn3cc(C(=O)O)c(=O)c4cccc(F)c43)cn2)c1 | concentration at 2 h [2]: 0.382 µM; concentration at 2 h [3]: 154 nM; Kp at 2 h [4]: 0.4 |
| 390 nM | O=C(O)c1cn(Cc2ccc(-c3ccccc3)nn2)c2c(F)cccc2c1=O | Emax [5]: 97% |
| 190 nM | O=C(O)c1cn(Cc2ccc(-c3ccc(F)cc3)nc2)c2c(F)cccc2c1=O |  |
| 114 nM | Cn1cc(-c2ccc(Cn3cc(C(=O)O)c(=O)c4c(F)ccc(F)c43)nc2)cn1 |  |
| 169 nM | O=C(O)c1cn(Cc2ccc(-c3ccnc(Cl)c3)cn2)c2c(F)cccc2c1=O |  |
| 100 nM | O=C(O)c1cn(Cc2ccc(-c3ccc(F)nc3)cn2)c2c(F)cccc2c1=O | concentration at 2 h [2]: 12.8 µM; concentration at 2 h [3]: 311 nM; concentration at 2 h [7]: 97 nM; Kp at 2 h [4]: 0.05; fold change (FC) [6]: 81 |
| 370 nM | O=C(O)c1cn(Cc2ccc(-c3cccnc3)cn2)c2c(F)cccc2c1=O | concentration at 2 h [2]: 2.79 µM; concentration at 2 h [3]: 154 nM; concentration at 2 h [7]: 25 nM; Kp at 2 h [4]: 0.05 |
| 202 nM | O=C(O)c1cn(Cc2ccc(-c3ccc(F)nc3)nc2)c2c(F)cccc2c1=O |  |
| 153 nM | O=C(O)c1cn(Cc2ccc(-c3ccccc3)cn2)c2c(F)cccc2c1=O | Emax [5]: 80%; fold change (FC) [6]: 37 |
| 169 nM | O=C(O)c1cn(Cc2ccc(-c3ccc(Cl)nc3)nc2)c2c(F)cccc2c1=O |  |
| 110 nM | CN(C)c1cccc(-c2ccc(Cn3cc(C(=O)O)c(=O)c4cccc(F)c43)nc2)c1 |  |
| 660 nM | COc1ccc(Cn2cc(C(=O)O)c(=O)c3ccccc32)cc1 |  |
| 89 nM | COc1cccc(-c2ccc(Cn3cc(C(=O)O)c(=O)c4cccc(F)c43)nc2)c1 |  |
| 160 nM | Cn1cc(-c2ccc(Cn3cc(C(=O)O)c(=O)c4cccc(F)c43)nc2)cn1 | concentration at 2 h [2]: 33.3 µM; concentration at 2 h [3]: 430 nM; concentration at 2 h [7]: 40 nM; Kp at 2 h [4]: 0.03; fold change (FC) [6]: 37 |
